The text below walks through data of ChEMBL document CHEMBL3259814, “Synthesis and biological evaluation of compounds which contain pyrazole, thiazole and naphthalene ring as antitumor agents” (Bioorg Med Chem Lett, 2014).

Series [1] in a line: Antiproliferative activity against human BGC823 cells assessed as growth inhibition after 24 to 48 hrs by CCK8 assay. The settings on record: BGC-823. In kind it is functional, cell-based. In a few lines: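 The CCK8 assay was run on BGC823 cells alongside HeLa and HepG2 cells. Inhibition of cell proliferation was reported as IC50.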
The test system of series [2] is HeLa. Kind of series: cells. The settings on record: Homo sapiens. In kind it is functional, cell-based.
The test system of series [3] is HepG2. Kind of series: cells. In kind it is functional, cell-based. The settings on record: Homo sapiens.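 Also: antiproliferative effect read out as growth inhibition by CCK8 assay, measured after 24–48 h.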
In series [4] the target is Epidermal growth factor receptor (Homo sapiens, UniProt P00533). In kind it is cell-based, Sf-9.
Chain of Epidermal growth factor receptor (P00533 whole entry): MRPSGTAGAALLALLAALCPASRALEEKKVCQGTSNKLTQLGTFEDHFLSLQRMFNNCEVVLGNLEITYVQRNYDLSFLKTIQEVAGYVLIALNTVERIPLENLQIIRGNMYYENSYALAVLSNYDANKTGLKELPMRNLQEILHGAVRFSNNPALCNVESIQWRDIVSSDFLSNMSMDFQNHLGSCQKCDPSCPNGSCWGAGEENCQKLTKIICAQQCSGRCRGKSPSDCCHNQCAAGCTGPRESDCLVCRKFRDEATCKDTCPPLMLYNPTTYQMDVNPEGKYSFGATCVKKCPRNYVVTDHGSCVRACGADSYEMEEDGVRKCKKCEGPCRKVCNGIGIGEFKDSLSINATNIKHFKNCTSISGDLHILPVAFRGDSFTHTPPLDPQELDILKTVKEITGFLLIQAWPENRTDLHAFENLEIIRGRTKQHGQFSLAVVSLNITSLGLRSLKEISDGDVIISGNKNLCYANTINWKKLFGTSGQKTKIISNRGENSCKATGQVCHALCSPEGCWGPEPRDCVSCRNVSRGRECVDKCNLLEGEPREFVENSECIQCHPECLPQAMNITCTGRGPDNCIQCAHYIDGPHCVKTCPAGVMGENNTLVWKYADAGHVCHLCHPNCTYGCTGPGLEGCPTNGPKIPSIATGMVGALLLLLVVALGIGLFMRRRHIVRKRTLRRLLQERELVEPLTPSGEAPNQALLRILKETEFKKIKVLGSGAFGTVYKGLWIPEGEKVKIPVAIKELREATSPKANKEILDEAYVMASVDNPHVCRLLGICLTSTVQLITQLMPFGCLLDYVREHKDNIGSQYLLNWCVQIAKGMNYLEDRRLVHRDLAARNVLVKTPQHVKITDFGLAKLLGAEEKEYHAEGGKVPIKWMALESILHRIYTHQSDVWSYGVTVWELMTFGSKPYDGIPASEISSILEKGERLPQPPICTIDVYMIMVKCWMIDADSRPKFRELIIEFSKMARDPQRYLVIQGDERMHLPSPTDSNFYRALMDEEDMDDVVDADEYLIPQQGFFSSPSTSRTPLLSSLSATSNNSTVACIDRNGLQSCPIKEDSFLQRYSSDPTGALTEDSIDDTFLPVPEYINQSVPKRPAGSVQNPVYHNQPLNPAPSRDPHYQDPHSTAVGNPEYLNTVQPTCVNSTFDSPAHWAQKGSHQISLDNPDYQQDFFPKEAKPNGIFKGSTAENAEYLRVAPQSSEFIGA
The nature of series [5]: Antiproliferative activity against human macrophages assessed as alteration in cell morphology after 24 hrs by CCK8 assay. It counts as cell-based, Macrophage. A general note: Tetrazolium assays rely on reduction of a dye to a coloured formazan, in cell work by metabolically active cells.
Series [6] deals with HeLa. Kind of series: Antimetastatic activity against human HeLa cells at 0.08 to 0.12 uM by transwell migration assay. It counts as functional, cell-based. Summed up: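 HeLa cell migration was tested at 0.08, 0.10 and 0.12 µM. Migrating cells are expressed as a percentage of an untreated control set at 100%. Data are mean ± SD, with p < 0.05 versus control.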
For series [7], the system named is HeLa. Kind of series: Toxicity against human HeLa cells assessed as survival at 0.14 uM by CCK8 assay. It counts as cell-based. Summed up: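 HeLa survival ratio was measured against compound concentration by CCK8 assay, including 0.14 µM. This was done before the migration testing.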

Activity calls are given as the source filed them. The rule behind the calls is not given here.

One may read the IC50 as the concentration that gives 50% inhibition. In the case of `O=C1CSC(N2N=C(c3ccc(F)cc3)CC2c2ccc3ccccc3c2)=N1` (centres undefined), the IC50 in series [1] was 14.9 µM; in series [2], 9.17 µM; in series [3], 24.1 µM.

As to `Cc1ccc(C2=NN(C3=NC(=O)CS3)C(c3ccc4ccccc4c3)C2)cc1` (centres undefined), the 50% inhibitory concentration (IC50) in series [1] turned out to be 7.79 µM; in series [2] it was 1.76 µM; in series [3] it was 12.7 µM; in series [4], 3.25 µM.

Take `O=C1CSC(N2N=C(c3ccc(Br)cc3)CC2c2cccc3ccccc23)=N1` (centres undefined): the IC50 in series [1] came out at 14.6 µM; in series [2] it was 5.81 µM; in series [3], 13.4 µM.

For `O=C1CSC(N2N=C(c3ccc(Cl)cc3)CC2c2cccc3ccccc23)=N1` (centres undefined), the IC50 in series [1] stood at 16.4 µM; in series [2], 8.84 µM; in series [3], 16.4 µM.

As for `O=C1CSC(N2N=C(c3ccc(Cl)cc3)CC2c2ccc3ccccc3c2)=N1` (centres undefined), the IC50 in series [1] was 13.2 µM; in series [2] it was 6.32 µM; in series [3], 20.4 µM.

On to `O=C1CSC(N2N=C(c3ccccc3)CC2c2cccc3ccccc23)=N1` (centres undefined), for which the values for the IC50 in series [1], in series [2] and in series [3] were 11.2 µM, 4.62 µM and 10.1 µM, respectively.

For `O=C1CSC(N2N=C(c3ccc(F)cc3)CC2c2cccc3ccccc23)=N1` (centres undefined), the IC50 in series [1] stood at 19.3 µM; in series [2] it was 11.2 µM; in series [3], 19.5 µM.

One may read the CC50 as the concentration at which the toxic effect on the cells reaches its halfway point. As for `COc1ccc(C2=NN(C3=NC(=O)CS3)C(c3cccc4ccccc34)C2)cc1` (centres undefined), the IC50 in series [1] stood at 8.21 µM; in series [2], 2.54 µM; in series [3], 7.85 µM; in series [4] it was 5.53 µM. Moreover, the half-maximal cytotoxic concentration (CC50) at 24 h in series [5] is 273 µM.

As for `Cc1ccc(C2=NN(C3=NC(=O)CS3)C(c3cccc4ccccc34)C2)cc1C` (centres undefined), the IC50 turned out to be 7.11 µM in series [1], 1.33 µM in series [2], 5.94 µM in series [3] and 1.32 µM in series [4]. In series [5], the CC50 at 24 h was found to be 383 µM.

Regarding `COc1ccc(C2=NN(C3=NC(=O)CS3)C(c3ccc4ccccc4c3)C2)cc1` (centres undefined), the results for the IC50 in series [1], in series [2] and in series [3] were 6.94 µM, 1.48 µM and 10.4 µM, respectively. Moreover, the CC50 at 24 h in series [5] stood at 363 µM.

For `Cc1ccc(C2=NN(C3=NC(=O)CS3)C(c3ccc4ccccc4c3)C2)cc1C` (centres undefined), the IC50 in series [1] was determined as 6.02 µM; in series [2], 0.86 µM; in series [3], 8.49 µM; in series [4], 0.12 µM. Further, the outcome in series [6] was Active. Moreover, the CC50 at 24 h in series [5] stood at 397 µM. In addition, the Activity entry in series [7] is given as “Non-toxic”.

`O=C1CSC(N2N=C(c3ccc(Br)cc3)CC2c2ccc3ccccc3c2)=N1` (centres undefined): the results for the IC50 in series [1], in series [2] and in series [3] were 11.7 µM, 4.22 µM and 18.2 µM, respectively.

Consider `O=C1CSC(N2N=C(c3ccccc3)CC2c2ccc3ccccc3c2)=N1` (centres undefined), for which the 50% inhibitory concentration (IC50) in series [1] stood at 8.86 µM; in series [2], 3.18 µM; in series [3] it was 15.7 µM; in series [4], 6.31 µM. The CC50 at 24 h in series [5] stood at 345 µM.

With `Cc1ccc(C2=NN(C3=NC(=O)CS3)C(c3cccc4ccccc34)C2)cc1` (centres undefined), the IC50 in series [1] was found to be 10 µM; in series [2] it was 3.21 µM; in series [3] it was 8.66 µM.
